The results in this text go back to PubChem BioAssay AID775 (SRMLSC, 2007).

Each structure is given as a SMILES string. Out of some 130,000 compounds screened, about 900 (0.69%) were called active.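 The calls were made as follows: active = inhibition above a set limit, placed 3 SD over the median of all compounds (cut at about 26% in these data); inactive = the rest.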 Shown is part of a subset that was picked to be rich in actives.

A short description of the assay: rescue of nicotinamide-shortened yeast lifespan – S. cerevisiae, OD615, primary screen (AID 775).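 Also: 0% = nicotinamide-treated wells and 100% = cells grown without nicotinamide.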 To be noted: S. cerevisiae growth with nicotinamide, at 10 µM, stronger effect = higher value, deaD strain in restrictive glucose medium. The essentials: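 Buffer or medium: CSMM-D glucose medium, restrictive; test system: modified budding yeast, DeaD strain; compound: single dose 10 µM compound, 0.25% DMSO; schedule: culture preincubation 4 h, compound exposure 48 h, both 30 °C; detection: optical density (absorbance) at 615 nm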
For the molecule `CC(C)C(C)(C#N)NC(=O)CSc1nc2scc(-c3ccccc3)c2c(=O)[nH]1` (centres undefined), the inhibition of the nicotinamide effect is 7.12% (inactive). In the case of `Oc1ccc(Cl)cc1/C=N/c1nc2ccccc2[nH]1` it was 6.53% (inactive); in that of `COc1cccc(NC(=O)Cc2ccc(C)cc2)c1`, -12.4% (inactive). The value for `CCN(CC)CCn1c(/N=C/c2cc(Br)ccc2O)nc2ccccc21` was 37.7% (active). In the case of `O=C(OC1CCOC1=O)c1cccc(S(=O)(=O)Nc2ccc(F)cc2)c1` (centres undefined) it was 1.4% (inactive). Take `N#C/C(=C\c1ccccc1C(F)(F)F)C(=O)Nc1ccccc1F`: the inhibition of the nicotinamide effect was 6.56% (inactive). The value for `COc1ccc(NC(=O)COC(=O)c2ccc(NS(=O)(=O)/C=C/c3ccccc3)cc2)cc1` was 3.99% (inactive); that for `COc1ccc(/C=C(/CC(=O)Nc2ccc(C)cc2)c2nc3ccccc3s2)cc1` was -0.84% (inactive); that for `Cc1nnc(-c2ccc(Oc3ccc(C)c(C)c3)c([N+](=O)[O-])c2)o1` was -6.06% (inactive).

For `COc1cc(C(=O)Nc2cc(C(F)(F)F)ccc2N2CCOCC2)ccc1O`, the inhibition of the nicotinamide effect was -3.94% (inactive). The value for `CC1(c2ccccc2)CC(C)(C)N(C(=O)c2cc([N+](=O)[O-])cc([N+](=O)[O-])c2)c2ccccc21` (centres undefined) was -0.09% (inactive); that for `O=C(CN1C(=O)NC2(CCCCCC2)C1=O)NCc1cccs1` was 7.48% (inactive). In the case of `COc1ccc(CC(=O)Nc2ccc3c(c2)CCC3)cc1S(=O)(=O)N1CCOCC1`, the inhibition of the nicotinamide effect is 61% (active). The value for `CCOC(=O)c1c(NC(=O)C2(C)Cc3ccccc3C(=O)O2)sc2c1CCCC2` (centres undefined) was 1.18% (inactive); that for `COc1ccc(C(=O)NNS(=O)(=O)c2ccc(C)cc2)cc1` was 3.8% (inactive); that for `CC(C)Oc1c(Br)cc(Br)cc1/C=N/NC(N)=S` was 0.87% (inactive). In the case of `Cc1cccc(N2C(=O)SC(SC(=Nc3ccccc3)Nc3ccccc3)C2=O)c1` (centres undefined) it was 7.31% (inactive).

In the case of `Cc1ccc(OCCOCCOc2ccc(Br)cc2/C=N\NC(=O)c2ccncc2)cc1`, the inhibition of the nicotinamide effect was -1.41% (inactive). As to `CC(CC(=O)N1CCN(c2ccccc2)CC1)c1ccccc1` (centres undefined), the inhibition of the nicotinamide effect is -11.3% (inactive). For `CCOc1ccc(S(=O)(=O)N(CC(=O)O)c2ccccc2)cc1`, the inhibition of the nicotinamide effect was -6.31% (inactive). With `CCOc1ccccc1/C=c1\sc2nc(-c3ccco3)nn2c1=O`, the inhibition of the nicotinamide effect is 21.5% (inactive).

Consider `COC(=O)c1ccc(NC(=O)Nc2ccc(C)cc2)cc1`, for which the inhibition of the nicotinamide effect was -13.6% (inactive). With `Cc1cccc(NC(=O)/C=C/c2ccc3c(c2)OCO3)n1`, the inhibition of the nicotinamide effect is -5.25% (inactive). In the case of `CSCc1ccc(C(=O)Nc2cc(C)cc(C)c2)cc1` it was 1.95% (inactive); in that of `COc1ccc(C2C(C(=O)N3CCN(c4ccc(OC)cc4)CC3)c3ccccc3C(=O)N2C)cc1` (centres undefined), -6.01% (inactive).

For the molecule `CCCCN(CC)C(=O)c1ccc2c(c1)OCO2`, the inhibition of the nicotinamide effect was -2.79% (inactive).

In the case of `COc1ccc(-c2cc(C(F)(F)F)nc(S(C)(=O)=O)n2)cc1OC`, the inhibition of the nicotinamide effect was 48.9% (active). In the case of `O=C(Cc1ccccc1)NCc1ccc(F)cc1`, the inhibition of the nicotinamide effect was -0.44% (inactive).

Turning to `CCCCSc1[nH]c(=O)c(C(=O)OCC)cc1C#N`, the inhibition of the nicotinamide effect was 35.7% (active).

For `CCOC12CC(C)(C)CC(C)(CC3=C1C(=O)CC(C)(C)C3)C2` (centres undefined), the inhibition of the nicotinamide effect was 7.4% (inactive). `Cc1cccc(NC(=S)Nc2ccc3cn[nH]c3c2)c1`: the inhibition of the nicotinamide effect is 3.23% (inactive).

Consider `Cc1c(NS(=O)(=O)c2ccc(NC3CCCC3)c([N+](=O)[O-])c2)c(=O)n(-c2ccccc2)n1C`, for which the inhibition of the nicotinamide effect was -2.8% (inactive). The value for `CC(C)CNC(=S)NC(=O)c1ccc(Cl)cc1` was -5.06% (inactive). As to `Cc1ccccc1N/C(SCc1ccc(Cl)cc1)=C(/C#N)C(N)=O`, the inhibition of the nicotinamide effect is 1.27% (inactive). In the case of `CC(=O)c1c(O)cc2n(c1=O)-c1ccc(Cl)cc1C2(C)C` it was 50.9% (active); in that of `O=C(O)C1CC(=O)N(Cc2cccnc2)C1` (centres undefined), -1.28% (inactive); in that of `CCn1nc(C(=O)OCC(=O)N2c3ccccc3CC2C)c2ccccc2c1=O` (centres undefined), -14.7% (inactive). As for `Cc1cccc(C(=O)c2cccc(C)c2)c1`, the inhibition of the nicotinamide effect was -6.29% (inactive). The value for `CCCc1nc2c(c(=O)c3ccccc3n2C)c(=O)n1C1CCCCCC1` was 47.5% (active); that for `Cc1nnc(C)n1/N=C/c1ccc(C(C)C)cc1` was 1.31% (inactive). In the case of `COc1ccc(/C=N/NC(=O)c2ccc(Cl)cc2)cc1COC(C)=O` it was -4.25% (inactive); in that of `NC(=O)c1ccccc1N=Cc1ccc2ccccc2c1`, 8.87% (inactive).

In the case of `COc1ccc(C(CC(=O)c2ccccc2)S(=O)(=O)c2ccccc2)cc1` (centres undefined), the inhibition of the nicotinamide effect is -1.04% (inactive).

As for `Cc1cc(=O)[nH]c(SCC(N)=O)c1C#N`, the inhibition of the nicotinamide effect is -13.6% (inactive).

As to `COc1ccc(S(=O)(=O)Nc2c(C)n(C)n(-c3ccccc3)c2=O)cc1`, the inhibition of the nicotinamide effect was -9.71% (inactive).

For `CCCCN(C)c1ccc([N+](=O)[O-])cc1`, the inhibition of the nicotinamide effect is 0.62% (inactive). As for `O=C(NC(CC(=O)N1CCN(c2ccccc2)CC1)c1ccccc1)c1ccccc1Cl` (centres undefined), the inhibition of the nicotinamide effect was 35.4% (active).

In the case of `Cc1ccc(C(=O)OC2=CC(=O)CC(C)(C)C2)cc1`, the inhibition of the nicotinamide effect is 72.5% (active). The value for `COc1ccccc1C1CC(=O)n2c(nc(-c3ccccc3)c2-c2ccccc2)S1` (centres undefined) was 0.78% (inactive); that for `O=C(NCCc1ccccc1)C1CCC(Cn2c(=O)c3ccccc3n(Cc3cccnc3)c2=O)CC1` (centres undefined) was 0.76% (inactive); that for `COc1ccc(C(=O)COC(=O)c2ccc3ccccc3n2)cc1` was -4.94% (inactive). In the case of `COc1cccc(NC(=O)CC(c2ccc(OC(C)C)cc2)c2ccccc2OC)c1` (centres undefined), the inhibition of the nicotinamide effect is 9.84% (inactive). In the case of `Cc1nnc(NC(=O)/C=C/c2ccco2)s1`, the inhibition of the nicotinamide effect is -3.6% (inactive). In the case of `Cc1ccc2nc(-c3cccnc3)c(NC3CCCC3)n2c1` it was -2.42% (inactive). In the case of `Cc1ccc(S(=O)(=O)N(CC(=O)Nc2cccc([N+](=O)[O-])c2)Cc2ccc(Cl)cc2)cc1` it was -5.04% (inactive).

As for `O=C(COC(=O)CCCNC(=O)c1ccc(Cl)cc1)Nc1cc(Cl)ccc1Cl`, the inhibition of the nicotinamide effect was 5.47% (inactive). In the case of `O=C(NCCOCc1ccc(Cl)cc1)c1ncn[nH]1` it was 1.27% (inactive). In the case of `S=C(NCCc1ccccc1)NCC1CCCO1` (centres undefined) it was 1.76% (inactive). In the case of `O=C(/C=C/Sc1ncn[nH]1)c1ccc(Cl)cc1`, the inhibition of the nicotinamide effect was 44.7% (active). The value for `CC1Cc2ccccc2N1C(=O)CSc1nc2ccccc2o1` (centres undefined) was -13.2% (inactive); that for `O=C(/C=C\NCC(=O)c1ccccc1)c1ccccc1` was 3.73% (inactive); that for `O=C(c1cccc(S(=O)(=O)N2CCOCC2)c1)N1CCOCC1` was 4.86% (inactive). The value for `CCN(CC)S(=O)(=O)c1cccc(-c2n[nH]c(=S)n2/N=C/c2ccc(C(=O)OC)cc2)c1` was -2.04% (inactive); that for `CC(C)(C)c1ccc(/C=C/C(=O)Nc2ncccn2)cc1` was -2% (inactive).

With `Cc1cccc(OP(=O)(Nc2c(C)n(C)n(-c3ccccc3)c2=O)Oc2cccc(C)c2)c1`, the inhibition of the nicotinamide effect was 0% (inactive). The value for `CNC(=O)/C(C#N)=C/c1c(F)cccc1Cl` was 43.1% (active).

Turning to `O=C(CS(=O)(=O)Cc1ccccc1)NCC1CCCO1` (centres undefined), the inhibition of the nicotinamide effect is 46.3% (active). The value for `O=C(CCCO)N/N=C/c1cc(Br)ccc1O` was 25% (inactive); that for `NC(=S)N/N=C/c1coc2cc(Cl)ccc2c1=O` was 38.1% (active); that for `Cc1cc(O)ccc1NC1=CC(=O)CC(C)(C)C1` was 11.5% (inactive). In the case of `CCOC(=O)N1CCN(C(c2cccnc2)c2ccc3cccnc3c2O)CC1` (centres undefined) it was -7.28% (inactive).

`COCCn1c(=O)[nH]c(=O)c2cc(C(=O)c3cc(OC)ccc3O)cnc21`: the inhibition of the nicotinamide effect is -5.05% (inactive). On to `O=C1CC(c2cccc(Cl)c2)CC(O)=C1C=Nc1ccccc1` (centres undefined), for which the inhibition of the nicotinamide effect is -1.47% (inactive).

On to `CC(=O)c1cc(C#N)c(SCC(=O)C(C)(C)C)nc1C`, for which the inhibition of the nicotinamide effect is -19% (inactive). In the case of `Cc1ccc2c(CC(=O)NCc3cccs3)coc2c1` it was -1.73% (inactive); in that of `Cc1cc(C(=O)NNC(=S)Nc2ccccc2C)cs1`, 4.51% (inactive); in that of `Cc1ccc(SCCC(=O)NC(C(C)C)C(C)C)cc1`, 1.38% (inactive). Take `CCC(=NC1CC(C)(C)NC(C)(C)C1)C1=C(O)CC(C)(C)CC1=O`: the inhibition of the nicotinamide effect is 36.4% (active). The value for `CCN(CC)c1ccc([N+](=O)[O-])cc1C(=O)O` was 4.32% (inactive); that for `Cc1cccc(N2CCN(C(=O)c3cccc(S(=O)(=O)N4CCc5ccccc5C4)c3)CC2C)c1` (centres undefined) was 9.33% (inactive). In the case of `CN(C)C(CNC(=O)c1ccc(S(=O)(=O)NCc2ccco2)cc1)c1ccccc1` (centres undefined) it was 3.63% (inactive). For the molecule `COC(=O)/C(C#N)=C/c1occc1C`, the inhibition of the nicotinamide effect was -5.74% (inactive). For `Cc1nn(CC(=O)Nc2ccc(N(C)C)cc2)c(C)c1[N+](=O)[O-]`, the inhibition of the nicotinamide effect is -0.66% (inactive). The value for `O=C(Nc1cccc([N+](=O)[O-])c1)c1ccc2c(c1)OCO2` was -0.87% (inactive); that for `Oc1ccc(Br)cc1C=Nc1ccc2[nH]ncc2c1` was 40.4% (active); that for `CCN(c1ccccc1)S(=O)(=O)c1ccc(N)cc1` was -3.49% (inactive).

As for `O=C1Cc2ccccc2Sc2ccc(Cl)cc21`, the inhibition of the nicotinamide effect is 38.7% (active). In the case of `O=C(/C=C/c1ccc([N+](=O)[O-])cc1)NCCSCc1ccco1` it was -1.15% (inactive); in that of `CCCN1Cc2cccc(C(=O)Nc3ccc(S(=O)(=O)N4CCCCCC4)cc3)c2C1=O`, -3.05% (inactive). Turning to `COc1ccc(CNc2ccc3c(c2)CCC3)cc1OC`, the inhibition of the nicotinamide effect was -10.1% (inactive).

`Cc1ccc(C)c2[nH]c(=O)c(CCNC(=O)c3cccs3)cc12`: the inhibition of the nicotinamide effect was -0.37% (inactive). As to `CC1(C)CC(=O)C=C(NC2CC(C)(C)NC(C)(C)C2)C1`, the inhibition of the nicotinamide effect is 5.33% (inactive). For the molecule `O=S(=O)(NCCSc1ccccn1)c1ccc(Cl)cc1`, the inhibition of the nicotinamide effect is 10.5% (inactive). `Cc1ccccc1C(OCCN(C)C)C1CCCCC1` (centres undefined): the inhibition of the nicotinamide effect is -0.42% (inactive).
